Reference: ChEMBL document CHEMBL2311350, “Discovery of a novel phenylethyl benzamide glucokinase activator for the treatment of type 2 diabetes mellitus” (Bioorg Med Chem Lett, 2013)

Columns and labels:
[1] = Bioavailability in dog; assay type: ADME, organism-based, Canis lupus familiaris; details: in vivo
Summary of the method: (§1)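 Pharmacokinetics in mice and dogs after a single intravenous dose and a single oral dose. Clearance, volume of distribution, elimination half-life and oral bioavailability (F) were derived.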

[2] = Bioavailability in mouse; assay type: ADME, organism-based; details: in vivo; summary of the method: as §1
[3] = Elimination half life in mouse; assay type: ADME, organism-based; details: in vivo, read-out: beta t1/2 (converted); summary of the method: as §1
[4] = Elimination half life in dog; assay type: ADME, organism-based, Canis lupus familiaris; details: in vivo, read-out: beta t1/2 (converted); summary of the method: as §1
[5] = Volume of distribution in mouse; assay type: ADME, organism-based; details: in vivo; summary of the method: as §1
[6] = Volume of distribution in dog; assay type: ADME, organism-based, Canis lupus familiaris; details: in vivo; summary of the method: as §1
[7] = Clearance in dog; assay type: ADME, organism-based, Canis lupus familiaris; details: in vivo; summary of the method: as §1
[8] = Clearance in mouse; assay type: ADME, organism-based; details: in vivo; summary of the method: as §1
Cytochrome P450 3A4 = Cytochrome P450 3A4 (Homo sapiens, UniProt P08684); assay: Inhibition of CYP3A4 (unknown origin) at 25 to 50 uM; assay type: ADME
Cytochrome P450 2D6 = Cytochrome P450 2D6 (Homo sapiens, UniProt P10635); assay: Inhibition of CYP2D6 (unknown origin) at 25 to 50 uM; assay type: ADME
Cytochrome P450 2C19 = Cytochrome P450 2C19 (Homo sapiens, UniProt P33261); assay: Inhibition of CYP2C19 (unknown origin) at 25 to 50 uM; assay type: ADME
Cytochrome P450 2C9 = Cytochrome P450 2C9 (Homo sapiens, UniProt P11712); assay: Inhibition of CYP2C9 (unknown origin) at 25 to 50 uM; assay type: ADME
Cytochrome P450 1A2 = biological target: T1, Cytochrome P450 1A2 (Homo sapiens, UniProt P05177); assay: Inhibition of CYP1A2 (unknown origin) at 25 to 50 uM; assay type: ADME
T1 sequence (P05177 whole entry): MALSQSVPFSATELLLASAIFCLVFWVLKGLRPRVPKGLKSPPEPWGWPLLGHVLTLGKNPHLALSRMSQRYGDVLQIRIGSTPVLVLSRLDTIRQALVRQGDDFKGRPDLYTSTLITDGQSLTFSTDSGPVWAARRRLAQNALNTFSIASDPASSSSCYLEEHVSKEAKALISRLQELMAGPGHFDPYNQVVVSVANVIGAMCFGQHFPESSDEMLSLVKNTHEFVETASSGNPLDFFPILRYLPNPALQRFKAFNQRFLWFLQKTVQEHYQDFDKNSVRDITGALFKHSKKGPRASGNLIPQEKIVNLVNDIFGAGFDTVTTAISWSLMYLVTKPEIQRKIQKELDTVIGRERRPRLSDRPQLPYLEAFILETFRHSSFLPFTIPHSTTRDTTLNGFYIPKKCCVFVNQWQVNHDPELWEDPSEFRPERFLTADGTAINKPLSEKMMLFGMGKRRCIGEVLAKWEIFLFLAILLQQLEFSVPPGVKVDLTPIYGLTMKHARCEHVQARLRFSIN

[9] = Metabolic stability in human liver microsomes assessed as compound remaining after 60 mins; assay type: ADME, Microsome; details: read-out: Stability
Summary of the method: (§2)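 Compound incubated for 1 h with mouse, dog or human liver microsomes. Percent of parent compound remaining was measured.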

[10] = Metabolic stability in mouse liver microsomes assessed as compound remaining after 60 mins; assay type: ADME, Microsome; details: read-out: Stability; summary of the method: as §2
[11] = Metabolic stability in dog liver microsomes assessed as compound remaining after 60 mins; assay type: ADME, Canis lupus familiaris, Microsome; details: read-out: Stability; summary of the method: as §2
Mus musculus [12] = organism: Mus musculus; assay: Toxicity in ob/ob mouse assessed as effect on body weight; assay type: organism-based; details: in vivo
Summary of the method: (§3)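 ob/ob mice dosed orally and repeatedly in a subchronic study. Blood glucose, serum lipids and body weight were monitored.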

Mus musculus [13] = assay: Toxicity in C57BL/J mouse assessed as hypoglycemic risk at 150 mg/kg; assay type: organism-based; set-up: dose 150 mg/kg; details: in vivo
Summary of the method: (§4)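 C57BL/J6 mice given oral dosing followed by an oral glucose tolerance test. Plasma glucose was tracked over time and glucose AUC reduction calculated. Several doses were tested, including 50 and 150 mg/kg. Hypoglycemia risk was judged from the glucose profiles.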

Mus musculus [14] = assay: Increase in oral glucose tolerance in C57BL/J mouse assessed as reduction in glucose area under curve at 50 mg/kg by OGTT; assay type: functional; set-up: scale not given: the % may be the effect or the level left; summary of the method: as §4
Hexokinase-4 [15] = biological target: T2, Hexokinase-4 (Homo sapiens, UniProt P35557); assay: Induction of human hepatic glucokinase activity at 5 mM glucose concentration
T2 sequence (P35557 whole entry): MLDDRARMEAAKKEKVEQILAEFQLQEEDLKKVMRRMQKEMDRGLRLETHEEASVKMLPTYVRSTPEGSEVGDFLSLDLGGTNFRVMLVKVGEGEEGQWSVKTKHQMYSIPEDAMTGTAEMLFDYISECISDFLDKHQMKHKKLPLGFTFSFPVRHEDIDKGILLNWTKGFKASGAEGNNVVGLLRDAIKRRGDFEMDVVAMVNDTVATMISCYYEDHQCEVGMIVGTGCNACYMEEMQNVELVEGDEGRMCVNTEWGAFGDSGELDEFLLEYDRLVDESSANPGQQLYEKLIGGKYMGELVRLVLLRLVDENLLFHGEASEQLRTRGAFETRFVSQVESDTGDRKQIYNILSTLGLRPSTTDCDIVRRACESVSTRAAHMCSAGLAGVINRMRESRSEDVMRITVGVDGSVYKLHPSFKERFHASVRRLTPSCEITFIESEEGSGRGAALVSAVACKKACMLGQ
Summary of the method: (§5)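 Enzymatic assay with purified recombinant human pancreatic or liver glucokinase, read as fold increase in activity at 5.0 mM glucose. EC50 is the mean of at least duplicate runs. For the pancreatic enzyme, glucose S0.5 and Vmax were also determined.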

Hexokinase-4 [16] = biological target: T2, Hexokinase-4; assay: Induction of human pancreatic glucokinase activity at 5 mM glucose concentration; summary of the method: as §5
Mus musculus [17] = organism: Mus musculus; assay: Toxicity in ob/ob mouse assessed as effect on serum lipid level; assay type: organism-based; details: in vivo; summary of the method: as §3
Mus musculus [18] = assay: Increase in oral glucose tolerance in C57BL/J mouse assessed as reduction in glucose area under curve at 300 mg/kg by OGTT; assay type: functional; set-up: scale not given: the % may be the effect or the level left

Sequence of Cytochrome P450 3A4 (P08684 whole entry): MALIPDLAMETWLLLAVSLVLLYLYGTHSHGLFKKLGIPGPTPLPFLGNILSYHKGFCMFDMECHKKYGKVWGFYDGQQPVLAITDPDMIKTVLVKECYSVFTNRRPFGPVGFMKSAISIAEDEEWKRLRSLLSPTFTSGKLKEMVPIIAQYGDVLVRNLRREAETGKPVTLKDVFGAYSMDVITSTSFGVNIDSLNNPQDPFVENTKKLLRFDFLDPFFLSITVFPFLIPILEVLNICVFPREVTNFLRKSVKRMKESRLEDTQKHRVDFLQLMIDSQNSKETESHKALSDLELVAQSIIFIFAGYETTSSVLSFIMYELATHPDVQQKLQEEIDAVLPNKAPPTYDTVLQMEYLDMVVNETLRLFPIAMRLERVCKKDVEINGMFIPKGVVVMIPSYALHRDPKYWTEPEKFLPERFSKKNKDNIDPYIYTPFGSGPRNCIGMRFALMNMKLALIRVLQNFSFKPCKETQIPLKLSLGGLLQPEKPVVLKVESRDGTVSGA
Sequence of Cytochrome P450 2C19 (P33261 whole entry): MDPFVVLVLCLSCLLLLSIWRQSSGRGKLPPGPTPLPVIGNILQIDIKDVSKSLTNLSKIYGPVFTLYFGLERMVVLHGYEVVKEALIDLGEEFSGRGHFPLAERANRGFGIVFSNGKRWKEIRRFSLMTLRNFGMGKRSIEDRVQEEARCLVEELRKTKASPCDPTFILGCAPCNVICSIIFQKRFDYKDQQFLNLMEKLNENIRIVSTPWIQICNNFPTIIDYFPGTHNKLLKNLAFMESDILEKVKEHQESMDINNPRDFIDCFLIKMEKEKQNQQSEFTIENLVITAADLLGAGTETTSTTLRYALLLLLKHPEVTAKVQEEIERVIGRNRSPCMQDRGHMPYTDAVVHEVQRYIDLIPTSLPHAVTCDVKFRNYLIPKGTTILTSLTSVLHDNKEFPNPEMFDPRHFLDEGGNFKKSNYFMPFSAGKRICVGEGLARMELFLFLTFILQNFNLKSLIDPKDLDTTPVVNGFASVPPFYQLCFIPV
Sequence of Cytochrome P450 2D6 (P10635 whole entry): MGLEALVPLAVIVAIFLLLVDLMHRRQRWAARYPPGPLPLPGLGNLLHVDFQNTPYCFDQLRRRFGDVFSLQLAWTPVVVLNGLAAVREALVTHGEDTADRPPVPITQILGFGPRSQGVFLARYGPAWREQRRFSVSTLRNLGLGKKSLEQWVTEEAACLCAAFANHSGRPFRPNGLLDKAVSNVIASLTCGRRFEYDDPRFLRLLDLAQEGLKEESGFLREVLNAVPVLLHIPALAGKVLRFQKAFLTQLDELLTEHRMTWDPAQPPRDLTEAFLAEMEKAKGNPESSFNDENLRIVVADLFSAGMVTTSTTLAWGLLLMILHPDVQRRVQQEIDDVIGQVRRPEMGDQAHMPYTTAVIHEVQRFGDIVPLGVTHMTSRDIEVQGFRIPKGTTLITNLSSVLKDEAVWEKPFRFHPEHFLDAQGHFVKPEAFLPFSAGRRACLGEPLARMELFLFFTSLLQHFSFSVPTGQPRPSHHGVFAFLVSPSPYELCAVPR
Sequence of Cytochrome P450 2C9 (P11712 whole entry): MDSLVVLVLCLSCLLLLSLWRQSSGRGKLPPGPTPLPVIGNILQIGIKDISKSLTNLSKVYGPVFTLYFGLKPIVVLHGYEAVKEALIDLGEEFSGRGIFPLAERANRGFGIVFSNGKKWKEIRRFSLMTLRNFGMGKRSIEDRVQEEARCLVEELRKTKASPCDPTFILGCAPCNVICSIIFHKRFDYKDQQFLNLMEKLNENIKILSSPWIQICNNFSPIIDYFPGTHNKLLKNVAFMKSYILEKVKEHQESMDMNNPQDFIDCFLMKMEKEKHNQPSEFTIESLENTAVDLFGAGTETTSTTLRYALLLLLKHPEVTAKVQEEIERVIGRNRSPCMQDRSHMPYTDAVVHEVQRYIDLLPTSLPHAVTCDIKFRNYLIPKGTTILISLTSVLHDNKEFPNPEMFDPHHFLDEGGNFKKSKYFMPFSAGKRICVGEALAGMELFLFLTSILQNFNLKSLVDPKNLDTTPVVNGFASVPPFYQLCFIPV

Structure (SMILES): COC[C@H](C)Oc1cc(Oc2cc(F)cc(F)c2)cc(C(=O)Nc2ccc(C(=O)O)cn2)c1
- bioavailability [1]: 100%

Structure (SMILES): COC[C@H](C)Oc1cc(CCc2c(F)cccc2F)cc(C(=O)Nc2ccc(C(=O)O)cn2)c1
- bioavailability [2]: 66%
- bioavailability [1]: 85%
- half-life [3]: 2.6 h
- half-life [4]: 2.6 h
- Vd [5]: 0.33 L/kg
- Vd [6]: 0.49 L/kg
- clearance [7]: 7.17 mL/min/kg
- clearance [8]: 2.5 mL/min/kg
- inhibition (INH) (Cytochrome P450 3A4): Not Active
- inhibition (INH) (Cytochrome P450 2D6): Not Active
- inhibition (INH) (Cytochrome P450 2C19): Not Active
- inhibition (INH) (Cytochrome P450 2C9): Not Active
- inhibition (INH) (Cytochrome P450 1A2): Not Active
- remaining at 1 h [9]: > 60%
- remaining at 1 h [10]: > 60%
- remaining at 1 h [11]: > 60%
- Activity (Mus musculus [12]): Non-toxic
- Activity (Mus musculus [13]): Toxic
- Activity (Mus musculus [14]): 29.6%
- EC50 (Hexokinase-4 [15]): 0.085 µM
- EC50 (Hexokinase-4 [16]): 0.07 µM
- Activity (Mus musculus [17]): Non-toxic

Structure (SMILES): COC[C@H](C)Oc1cc(/C=C/c2ccccc2[N+](=O)[O-])cc(C(=O)Nc2ccn(C)n2)c1
- EC50 (Hexokinase-4 [16]): 0.283 µM

Structure (SMILES): COC[C@H](C)Oc1cc(/C=C/c2ccc([N+](=O)[O-])cc2)cc(C(=O)Nc2ccn(C)n2)c1
- EC50 (Hexokinase-4 [16]): 0.852 µM

Structure (SMILES): COC[C@H](C)Oc1cc(/C=C/c2ccccc2F)cc(C(=O)Nc2ccn(C)n2)c1
- EC50 (Hexokinase-4 [16]): 0.08 µM

Structure (SMILES): COC[C@H](C)Oc1cc(/C=C/c2ccc(F)cc2)cc(C(=O)Nc2ccn(C)n2)c1
- EC50 (Hexokinase-4 [16]): 0.119 µM

Structure (SMILES): COC[C@H](C)Oc1cc(/C=C/c2ccc(F)cc2F)cc(C(=O)Nc2ccn(C)n2)c1
- EC50 (Hexokinase-4 [16]): 0.109 µM

Structure (SMILES): COC[C@H](C)Oc1cc(/C=C/c2cc(F)ccc2F)cc(C(=O)Nc2ccn(C)n2)c1
- EC50 (Hexokinase-4 [16]): 0.2 µM

Structure (SMILES): COC[C@H](C)Oc1cc(/C=C/c2c(F)cccc2F)cc(C(=O)Nc2ccn(C)n2)c1
- EC50 (Hexokinase-4 [16]): 0.161 µM

Structure (SMILES): COC[C@H](C)Oc1cc(/C=C/c2cc(F)cc(F)c2F)cc(C(=O)Nc2ccn(C)n2)c1
- EC50 (Hexokinase-4 [16]): 0.848 µM

Structure (SMILES): COC[C@H](C)Oc1cc(/C=C/c2ccccc2OC)cc(C(=O)Nc2ccn(C)n2)c1
- EC50 (Hexokinase-4 [16]): 0.115 µM

Structure (SMILES): COC[C@H](C)Oc1cc(/C=C/c2cccc(C)n2)cc(C(=O)Nc2ccn(C)n2)c1
- EC50 (Hexokinase-4 [16]): 0.132 µM

Structure (SMILES): COC[C@H](C)Oc1cc(CCc2ccc(F)cc2)cc(C(=O)Nc2ccn(C)n2)c1
- EC50 (Hexokinase-4 [16]): 0.216 µM

Structure (SMILES): COC[C@H](C)Oc1cc(CCc2ccc(F)cc2F)cc(C(=O)Nc2ccn(C)n2)c1
- EC50 (Hexokinase-4 [16]): 0.184 µM

Structure (SMILES): COC[C@H](C)Oc1cc(CCc2c(F)cccc2F)cc(C(=O)Nc2ccn(C)n2)c1
- EC50 (Hexokinase-4 [16]): 0.131 µM

Structure (SMILES): COC[C@H](C)Oc1cc(CCc2cc(F)cc(F)c2F)cc(C(=O)Nc2ccn(C)n2)c1
- EC50 (Hexokinase-4 [16]): 0.855 µM

Structure (SMILES): COC[C@H](C)Oc1cc(/C=C/c2ccc([N+](=O)[O-])cc2)cc(C(=O)Nc2ccc(C(=O)O)cn2)c1
- EC50 (Hexokinase-4 [16]): 0.284 µM

Structure (SMILES): COC[C@H](C)Oc1cc(/C=C/c2cc(F)cc(F)c2F)cc(C(=O)Nc2ccc(C(=O)O)cn2)c1
- EC50 (Hexokinase-4 [16]): 0.778 µM

Structure (SMILES): CN(C)C(=N)NC(=N)N [METFORMIN]
- Activity (Mus musculus [18]): 29.9%
